Results as given in PMC6437634 (Acta Pharmaceutica Sinica. B, 2018).
pIC50: −log10 of the molar value.

Key:
FGFR1 kinase = FGFR1 kinase (Homo sapiens, UniProt P11362); assay: ELISA kinase assay FGFR1; type: biochemical
[1] = In vitro metabolic stability, human liver microsomal intrinsic clearance; type: in vitro ADME; conditions: liver microsomes, pH 7.4
Summary of the method: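 Human liver microsomes (0.5 mg/mL) were preincubated 5 min at 37 °C with 1 μmol/L test compound in 0.1 mol/L phosphate buffer pH 7.4 with EDTA and MgCl2. NADPH started the reaction. Samples taken at 0, 5, 10 and 30 min at 37 °C were quenched with equal-volume cold acetonitrile and centrifuged. Remaining parent compound was quantified by LC–MS/MS.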

CYPs = assay: CYP time-dependent inhibition; type: in vitro ADME, human; conditions: kobs lower than 200 (10^-4/min) considered no TDI inhibition
CYP3A4 = CYP3A4 (Homo sapiens, UniProt P08684); assay: CYPs direct inhibition CYP3A4; type: in vitro ADME; conditions: liver microsomes, pH 7.4
Sequence of CYP3A4 (P08684 whole entry): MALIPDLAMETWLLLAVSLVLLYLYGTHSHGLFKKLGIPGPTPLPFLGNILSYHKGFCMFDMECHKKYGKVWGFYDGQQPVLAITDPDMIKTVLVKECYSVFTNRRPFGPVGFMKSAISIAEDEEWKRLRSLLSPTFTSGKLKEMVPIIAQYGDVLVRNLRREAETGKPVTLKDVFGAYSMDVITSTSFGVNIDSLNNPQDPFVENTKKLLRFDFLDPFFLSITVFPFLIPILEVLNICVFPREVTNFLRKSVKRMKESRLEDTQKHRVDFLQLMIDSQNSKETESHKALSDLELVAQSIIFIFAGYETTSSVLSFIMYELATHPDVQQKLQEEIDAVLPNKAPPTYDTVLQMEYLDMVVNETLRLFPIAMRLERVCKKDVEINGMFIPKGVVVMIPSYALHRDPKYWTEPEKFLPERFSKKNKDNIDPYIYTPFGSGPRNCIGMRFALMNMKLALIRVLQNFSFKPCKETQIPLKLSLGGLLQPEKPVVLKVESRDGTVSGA

Sequence of FGFR1 kinase (P11362 22-822): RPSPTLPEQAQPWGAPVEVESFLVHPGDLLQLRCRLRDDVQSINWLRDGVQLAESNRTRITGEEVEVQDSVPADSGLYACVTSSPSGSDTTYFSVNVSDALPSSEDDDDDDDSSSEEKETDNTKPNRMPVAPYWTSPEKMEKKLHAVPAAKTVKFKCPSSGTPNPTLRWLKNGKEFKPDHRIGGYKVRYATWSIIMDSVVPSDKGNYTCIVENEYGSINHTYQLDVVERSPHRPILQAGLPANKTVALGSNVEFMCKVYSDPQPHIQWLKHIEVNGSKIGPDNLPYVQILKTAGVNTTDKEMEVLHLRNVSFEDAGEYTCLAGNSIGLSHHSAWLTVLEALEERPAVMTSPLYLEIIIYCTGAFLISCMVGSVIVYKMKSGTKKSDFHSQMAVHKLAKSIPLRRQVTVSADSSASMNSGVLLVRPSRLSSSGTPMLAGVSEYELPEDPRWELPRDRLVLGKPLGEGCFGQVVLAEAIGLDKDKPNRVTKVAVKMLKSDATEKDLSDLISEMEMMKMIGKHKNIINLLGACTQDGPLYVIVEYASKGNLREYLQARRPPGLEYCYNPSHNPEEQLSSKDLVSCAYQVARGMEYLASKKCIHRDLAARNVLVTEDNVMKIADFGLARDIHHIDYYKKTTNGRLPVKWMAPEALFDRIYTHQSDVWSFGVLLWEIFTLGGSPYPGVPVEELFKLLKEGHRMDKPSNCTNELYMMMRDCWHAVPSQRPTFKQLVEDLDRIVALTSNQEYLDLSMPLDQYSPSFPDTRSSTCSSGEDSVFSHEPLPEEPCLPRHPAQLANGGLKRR

Row | Compound | FGFR1 enzymatic inhibitory activity (in words) (FGFR1 kinase) | microsomal CLint at 1 μmol/L [1] [µL/min/mg] | inhibition at 20 min, 10 μmol/L (CYP3A4) [%] | other results
1 | COc1cc(OC)c(Cl)c(CCc2cnc3ccn(S(=O)(=O)c4c[nH]cn4)c3n2)c1Cl [Compound 29] | picomolar range | 50 | 90 | TDI (time-dependent inhibition), CYPs affected (CYPs): No inhibition
2 | COc1cc(CCc2cnc3ccn(S(=O)(=O)c4c[nH]cn4)c3n2)cc(OC)c1 [Compound 12, 5-((1H-Imidazol-4-yl)sulfonyl)-3-(3,5-dimethoxyphenethyl)-5H-pyrrolo[2,3-b]pyrazine] | – | 38 | 96 | TDI (time-dependent inhibition), CYPs affected (CYPs): No inhibition
3 | COc1cc(OC)c(Cl)c(CCc2cnc3ccn(S(=O)(=O)c4ccccc4)c3n2)c1Cl [Compound 7, 3-(2,6-Dichloro-3,5-dimethoxyphenethyl)-5-(phenylsulfonyl)-5H-pyrrolo[2,3-b]pyrazine] | – | – | – | pIC50 (FGFR1 kinase): 7.85
4 | COc1cc(CCc2cnc3ccn(S(=O)(=O)c4cn(C)cn4)c3n2)cc(OC)c1 [Compound 20] | single digit nanomolar activity | 212 | 88 | –
5 | COc1cc(CCc2cnc3ccn(S(=O)(=O)c4cn(CCF)cn4)c3n2)c(F)c(OC)c1 [Compound 33, 3-(2-Fluoro-3,5-dimethoxyphenethyl)-5-((1-(2-fluoroethyl)-1H-imidazol-4-yl)sulfonyl)-5H-pyrrolo[2,3-b]pyrazine] | equipotent enzymatic activity as compound 32 | – | – | –
6 | COc1cc(CCc2cnc3ccn(S(=O)(=O)c4ccccc4)c3n2)cc(OC)c1 [Compound 5, 3-(3,5-Dimethoxyphenethyl)-5-(phenylsulfonyl)-5H-pyrrolo[2,3-b]pyrazine] | – | – | – | FGFR1 inhibition ratio (FGFR1 kinase; at 0.1 μmol/L): about 75%
7 | COc1cc(CCc2cnc3ccn(S(=O)(=O)c4cn(C)cn4)c3n2)c(F)c(OC)c1 [Compound 32, 3-(2-Fluoro-3,5-dimethoxyphenethyl)-5-((1-methyl-1H-imidazol-4-yl)sulfonyl)-5H-pyrrolo[2,3-b]pyrazine] | – | – | – | pIC50 (FGFR1 kinase): 9.40
8 | CCOc1cccc(CCc2cnc3ccn(S(=O)(=O)c4cn(C)cn4)c3n2)c1 [Compound 30, 3-(3-Ethoxyphenethyl)-5-((1-methyl-1H-imidazol-4-yl)sulfonyl)-5H-pyrrolo[2,3-b]pyrazine] | decreased dramatically | – | – | –
9 | COc1cc(OC)c(F)c(/C=C/c2cnc3ccn(S(=O)(=O)c4cn(C)cn4)c3n2)c1F [Compound 34, (E)-3-(2,6-Difluoro-3,5-dimethoxystyryl)-5-((1-methyl-1H-imidazol-4-yl)sulfonyl)-5H-pyrrolo[2,3-b]pyrazine] | equipotent enzymatic activity as compound 32 | – | – | –
